Laboratory results taken from ChEMBL document CHEMBL4396964, “Synthesis, biological activities, and docking studies of d-pantolactone derivatives as novel FAS inhibitors” (Bioorg Med Chem, 2019).
Calls of active or inactive are those of the source. The rule behind the calls is not given here.

What was measured:
[1] = system: HepG2; details: Homo sapiens, at 10 µM
[2] = target: Fatty acid synthase (Mus musculus, UniProt P19096); test: Inhibition of mouse FAS preincubated for 30 mins in presence of acetyl coenzyme A and NADPH followed by malonyl coenzyme A addition and measured after 3 mins by spectrophotometric analysis
Sequence of Fatty acid synthase (P19096 whole entry): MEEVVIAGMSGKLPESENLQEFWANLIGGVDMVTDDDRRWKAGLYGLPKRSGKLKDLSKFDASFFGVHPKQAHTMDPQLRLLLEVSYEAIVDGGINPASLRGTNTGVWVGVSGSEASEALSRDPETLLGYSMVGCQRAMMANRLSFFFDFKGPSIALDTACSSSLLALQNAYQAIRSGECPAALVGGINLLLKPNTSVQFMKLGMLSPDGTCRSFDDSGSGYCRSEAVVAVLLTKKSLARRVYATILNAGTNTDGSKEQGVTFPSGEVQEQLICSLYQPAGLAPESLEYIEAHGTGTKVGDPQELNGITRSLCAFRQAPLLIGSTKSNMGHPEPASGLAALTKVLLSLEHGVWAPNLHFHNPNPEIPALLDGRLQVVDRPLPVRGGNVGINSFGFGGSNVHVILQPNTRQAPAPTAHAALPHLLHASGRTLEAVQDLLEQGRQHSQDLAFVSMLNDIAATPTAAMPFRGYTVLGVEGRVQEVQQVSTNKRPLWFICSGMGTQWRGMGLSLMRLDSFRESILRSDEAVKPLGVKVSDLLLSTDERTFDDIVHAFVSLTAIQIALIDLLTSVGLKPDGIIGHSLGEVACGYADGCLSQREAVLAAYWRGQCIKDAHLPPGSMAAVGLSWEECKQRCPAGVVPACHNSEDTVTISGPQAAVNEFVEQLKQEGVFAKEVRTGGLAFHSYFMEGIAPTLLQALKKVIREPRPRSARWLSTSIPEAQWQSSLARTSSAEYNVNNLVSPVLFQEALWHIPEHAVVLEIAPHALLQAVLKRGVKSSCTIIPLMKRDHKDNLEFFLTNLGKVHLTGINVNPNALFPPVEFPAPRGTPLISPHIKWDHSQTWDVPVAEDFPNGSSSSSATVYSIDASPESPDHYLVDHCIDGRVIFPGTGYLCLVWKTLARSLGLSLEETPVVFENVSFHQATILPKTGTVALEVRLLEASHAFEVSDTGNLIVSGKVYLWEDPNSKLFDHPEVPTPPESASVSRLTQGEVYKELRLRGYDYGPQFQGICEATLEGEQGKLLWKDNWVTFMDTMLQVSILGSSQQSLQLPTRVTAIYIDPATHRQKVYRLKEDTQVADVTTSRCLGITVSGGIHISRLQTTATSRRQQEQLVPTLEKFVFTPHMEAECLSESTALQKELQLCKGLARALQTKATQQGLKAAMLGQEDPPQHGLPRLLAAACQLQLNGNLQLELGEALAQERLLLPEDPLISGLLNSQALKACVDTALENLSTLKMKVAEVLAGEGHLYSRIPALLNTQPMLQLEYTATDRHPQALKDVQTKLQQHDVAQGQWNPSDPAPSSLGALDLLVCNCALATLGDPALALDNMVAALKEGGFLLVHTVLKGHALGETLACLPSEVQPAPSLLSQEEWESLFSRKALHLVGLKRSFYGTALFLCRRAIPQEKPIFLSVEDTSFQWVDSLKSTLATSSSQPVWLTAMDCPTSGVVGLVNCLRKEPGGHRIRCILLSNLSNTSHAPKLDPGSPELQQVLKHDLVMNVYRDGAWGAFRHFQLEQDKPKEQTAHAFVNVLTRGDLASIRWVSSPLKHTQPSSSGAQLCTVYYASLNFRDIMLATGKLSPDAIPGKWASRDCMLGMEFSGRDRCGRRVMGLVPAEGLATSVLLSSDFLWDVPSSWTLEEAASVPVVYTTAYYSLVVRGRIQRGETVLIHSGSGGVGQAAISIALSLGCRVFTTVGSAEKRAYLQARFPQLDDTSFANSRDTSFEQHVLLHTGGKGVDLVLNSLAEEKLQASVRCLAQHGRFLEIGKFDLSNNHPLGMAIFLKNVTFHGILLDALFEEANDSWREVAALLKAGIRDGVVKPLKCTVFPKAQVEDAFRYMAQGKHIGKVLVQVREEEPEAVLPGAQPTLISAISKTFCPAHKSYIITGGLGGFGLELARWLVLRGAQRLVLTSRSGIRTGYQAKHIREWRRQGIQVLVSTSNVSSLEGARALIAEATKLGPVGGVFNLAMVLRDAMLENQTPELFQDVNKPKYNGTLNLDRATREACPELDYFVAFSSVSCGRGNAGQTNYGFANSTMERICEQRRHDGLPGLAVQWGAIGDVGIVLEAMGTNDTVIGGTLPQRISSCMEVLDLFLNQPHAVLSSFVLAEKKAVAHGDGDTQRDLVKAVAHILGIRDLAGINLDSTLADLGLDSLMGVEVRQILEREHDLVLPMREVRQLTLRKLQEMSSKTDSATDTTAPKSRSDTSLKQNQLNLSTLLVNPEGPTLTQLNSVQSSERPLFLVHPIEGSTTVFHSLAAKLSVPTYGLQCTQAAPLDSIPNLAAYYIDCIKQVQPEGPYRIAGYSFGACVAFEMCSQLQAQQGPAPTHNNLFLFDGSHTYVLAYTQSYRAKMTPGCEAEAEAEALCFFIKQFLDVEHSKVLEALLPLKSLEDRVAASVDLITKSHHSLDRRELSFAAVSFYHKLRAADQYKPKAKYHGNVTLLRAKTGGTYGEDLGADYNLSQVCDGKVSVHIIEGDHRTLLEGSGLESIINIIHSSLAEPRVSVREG
How it was run: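 Crude mouse-liver FAS (196.2 U/mg) preincubated with compound, NADPH and acetyl-CoA in K2HPO4 buffer pH 7.0 at 37 °C for 30 min. Malonyl-CoA then added, and NADPH oxidation followed at 340 nm for 3 min at 37 °C. Inhibition computed against a compound-free control. IC50 from at least five concentrations, each in triplicate; mean ± SE of three experiments.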

[3] = target: Fatty acid synthase (Mus musculus) (UniProt P19096); test: Inhibition of mouse FAS at 80 uM preincubated for 30 mins in presence of acetyl coenzyme A and NADPH followed by malonyl coenzyme A addition and measured after 3 mins by spectrophotometric analysis
Sequence of Fatty acid synthase (Mus musculus) (P19096 whole entry): as above

SMILES | inhibition [1] | IC50 [2] [µM] | inhibition [3]
CCCCCCCC(=O)O[C@H]1C(=O)OCC1(C)C | Active | 20.8 | 
CCCCc1ccc(C(=O)O[C@H]2C(=O)OCC2(C)C)cc1 |  | 27.7 | 
CCCCCCCCCCCC(=O)O[C@H]1C(=O)OCC1(C)C | Active | 15.2 | 
CC1(C)COC(=O)[C@@H]1OC(=O)c1ccc(Cl)cc1 | Active | 19.2 | 
CCCCCCCCCCCCCCCC(=O)O[C@H]1C(=O)OCC1(C)C | Active | 19.6 | 
CCCC(=O)O[C@H]1C(=O)OCC1(C)C |  | 28.2 | 
CCCCCCCCCCCCCCCCCC(=O)O[C@H]1C(=O)OCC1(C)C |  |  | inactive
CC(C)Cc1ccc(C(C)C(=O)O[C@H]2C(=O)OCC2(C)C)cc1 (some centres not stated) |  | 28.2 | 
CC1(C)COC(=O)[C@@H]1OC(=O)c1ccc(C#N)cc1 | Active | 21.5 | 
Cc1ccc(C(=O)O[C@H]2C(=O)OCC2(C)C)cc1 | inactive | 17.2 | 
CC1(C)COC(=O)[C@@H]1OC(=O)c1ccc(I)cc1 |  |  | inactive
CC(=O)Oc1cc(C(=O)O[C@H]2C(=O)OCC2(C)C)cc(OC(C)=O)c1OC(C)=O | Active | 13.9 | 
CCCCCC(=O)O[C@H]1C(=O)OCC1(C)C | Active | 23.3 | 
CC1(C)COC(=O)[C@@H]1OC(=O)c1ccccc1 | inactive | 23 | 
CCOc1ccc(C(=O)O[C@H]2C(=O)OCC2(C)C)cc1 |  |  | inactive
CC1(C)COC(=O)[C@@H]1O |  |  | inactive
C=C1C(=O)OC(CCCCCCCC)C1C(=O)O (configuration not stated) | Active | 13.9 | 
COc1ccc(C(=O)O[C@H]2C(=O)OCC2(C)C)cc1 | Active | 13.7 | 
CC1(C)COC(=O)[C@@H]1OC(=O)c1ccc(F)cc1 |  |  | inactive
CC1(C)COC(=O)[C@@H]1OC(=O)c1ccc(Br)cc1 |  |  | inactive
CC(=O)O[C@H]1C(=O)OCC1(C)C |  | 33.2 | 
